Assay outcomes deposited in PubChem BioAssay by Sanford-Burnham Center for Chemical Genomics.
These entries were drawn from the full list.
Apaf1 activ: activators of human Apaf-1 apoptosome, primary screen, biochemical, DEVD-Rh110 fluorescence, uHTS; hit rate 0.31% among 330,000; AID 489031, 2010; activity change, negative = activation, % at 20 µM; Apaf-1 apoptosome caspase-3 activation; active compounds read low;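 active = activity change at or below -40% at 20 µM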
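System: Reconstituted apoptosome of Apaf-1, cytochrome c, caspase-9, procaspase-3 | Reagent: dATP, cytochrome c, and (Z-DEVD)2-Rh110 caspase-3 substrate | Times: 30 min compound preincubation and 50 min reaction, both room temperature | Detection: Caspase-3-released Rh110 fluorescence, 540 nm emission, 480 nm excitation | Measure: Caspase-3 activity via Apaf-1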
Rh110 act interf: Rh110 fluorescence interference by putative Apaf-1 activators, confirmation, artefact control for Apaf-1 activator project, biochemical, 20 µM; shares compounds with Apaf1 activ; quenched caspase reaction, Ex480/Em540; fluorescence interference (activity change), % at 20 µM, hits read low; 980 tested, under 10 active; AID 504616, 2011;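 active = mean activity change at or below -40% when tested at 20 µM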
Apaf-1 act conf: Apaf-1 activators, single-dose retest, confirmation, biochemical, fluorescence, DEVD-Rh110, 20 µM. shares compounds with Apaf1 activ. reconstituted apoptosome caspase-3 activity; active compounds read low. activity change, negative = activation, % at 20 µM. hit rate 5% among 980;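 active = mean activity change at or below -40%, meaning activation of 40% or more, at 20 µM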
Fluor interf act: fluorescence interference of Apaf-1 activator hits, dose response, artefact control for Apaf-1 activator project; 55 tested, under 10 active; shares compounds with Apaf1 activ; fluorescence interference counterscreen, Apaf-1 activator assay; EC50, µM; call rule not given here
A number is an active result; - = inactive; . = no result shown.

SMILES	Apaf1 activ	Rh110 act interf	Apaf-1 act conf	others
COc1ccccc1NC(=S)Nc1cccc2cnccc12	-	.	.
COC(=O)CCC(=O)OC1(C)C(=O)C2=CN(CC(C)C)C(c3ccc(OC)cc3)=CC2=C(Br)C1=O (stereo unspecified)	-	.	.
C=CCc1cccc(/C=N/NC(=O)CNc2cccc3ccccc23)c1O	-	.	.
CCOc1cc2[nH]c(=O)n(CCCCC(=O)NCc3ccco3)c(=O)c2cc1OCC	-190	-	-
COc1ccccc1C(=O)Nc1ccc(Oc2nnc(-c3ccc(C)cc3)c3ccccc23)cc1	-	.	.
CC(Nc1cccc2ccccc12)C(=O)N/N=C/c1ccccn1 (stereo unspecified)	-	.	.
COc1ccc2nc(NC(=O)c3sc4nc(C)cc(C)c4c3N)sc2c1	-41	-	-
N#Cc1c2c(c(-n3cnc4ccccc43)n3c1nc1ccccc13)CCC2	-	.	.
c1ccc(C[C@H]2CNCCN2CCCCC2CCCCC2)cc1	-	.	.
CC(/C=C/c1ccc2c(c1)OCO2)=N/NC(=O)c1ccncc1	-42	-	-
O=C(Nc1cccc(-n2cnnn2)c1)c1ccc(C(F)(F)F)cc1	-67.2	-	-
O=C(NCC1CCCO1)c1ccc(Br)s1 (stereo unspecified)	-522.3	-	-
Cc1ccc(C(=O)N/N=C/c2ccc(-c3ccccc3[N+](=O)[O-])o2)cn1	-	.	.
C#CCOCCOCCOCCNc1nc(N2CCN(C(=O)[C@H](Cc3ccc(O)cc3)n3cc([C@@H](N)C(C)CC)nn3)CC2)nc(N2CCN(C(=O)[C@H](Cc3cc4ccccc4[nH]3)n3cc([C@@H](N)CC(C)C)nn3)CC2)n1 (stereo partly specified)	-	.	.
COc1ccc(C(=O)/C=C/Nc2cc(C)ccn2)cc1	-165	-	-
S=C(Nc1cccnc1)Nc1cccc2cnccc12	-	.	.
CCNC(=O)Oc1ccc[nH]c1=O	-	.	.
Cc1cc(C)cc(NC2=C(N)C(=O)c3ccccc3C2=O)c1	-	.	.
Oc1ccc(N=Cc2ccc(-c3cccs3)s2)cc1	-	.	.
COc1cc2c(cc1OC)C1=C(C#N)CCC(=O)N1CC2	-	.	.
CCC(C)n1c(NC(=O)c2ccccc2)c(C#N)c2nc3ccccc3nc21 (stereo unspecified)	-	.	.
COC(=O)c1[nH]c2cc(C)ccc2c1NC(=O)CN1CCc2cc(OC)c(OC)cc2C1	-176	-	-
O=[N+]([O-])c1cncc([N+](=O)[O-])c1Nc1cccc(O)c1	-64	-	-
CCc1nc(N2CCN(C(C)=O)CC2)c2c3c(sc2n1)CC(C(C)(C)C)CC3 (stereo unspecified)	-	.	.
COc1ccc(C[C@H]2CN3C(=NC[C@@H]3Cc3ccccc3)N2CCNC(=O)CCC2CCCCC2)cc1	-	.	.
SMILES	Apaf1 activ	Rh110 act interf	Apaf-1 act conf	others
COc1nc(N/N=C/c2ccc(-c3ccccc3[N+](=O)[O-])o2)nc(N2CCOCC2)n1	-	.	.
OCc1cn(-c2ccc(Cl)cc2)nn1	-56	-	-
CN1CCN(c2ccc(NC(=O)c3ccc(-c4ccc(Cl)cc4)o3)cc2)CC1	-	.	.
CC(=O)C(C(C)=O)C1(O)C(=O)c2ccccc2C1=O	-	.	.
COc1ccc(-c2sc3cc4c(cc3c2-c2ccc(OCCN3CCCCC3)cc2)OCO4)cc1	-	.	.
COc1ccc(S(=O)(=O)N2CCN(c3ccc4nnc(-c5ccccc5)n4n3)CC2)cc1	-	.	.
c1ccc2c(-c3ccc(OCCN4CCCCC4)cc3)c(-c3ccsc3)sc2c1	-	.	.
COC(=O)C1=C(C)NC(C)=C(C(=O)OC(C)C)C1c1cccc2nonc12 (stereo unspecified)	-207	-	-
N#Cc1c(N)n(CCNC(=O)c2cccs2)c2nc3ccccc3nc12	-	.	.
COc1ccc(C(CC(=O)c2ccc(O)cc2)S(=O)(=O)c2ccc(C)cc2)cc1 (stereo unspecified)	-63.9	-	-
CCC(C)(C)c1ccc(OCCCC[n+]2cccc(C)c2C)c(C(C)(C)CC)c1	-	.	.
CCc1cc2c(NCc3ccco3)ncnc2s1	-110	-	-
COc1ccc(/C=N/NC(=O)CCn2cnc(-c3ccccc3)c2-c2ccccc2)cc1	-	.	.
C=C(C)C(=O)Nc1cccc(C2=NOC3(C2)C[C@H](C(N)=O)N(C(=O)COc2ccc(Cl)cc2)C3)c1 (stereo partly specified)	-344.1	-	-126.9	Fluor interf act=-
CN1CCN(S(=O)(=O)c2cccc(C(=O)Nc3cc(C(F)(F)F)ccc3N3CCCCC3)c2)CC1	-	.	.
Cc1cc2cc(CNC(=O)Nc3ccc(Cl)c(Cl)c3)ccc2n1C	-	.	.
CN(C)c1cc(N/N=C/c2ccccc2C(F)(F)F)nc(N(C)C)n1	-	.	.
O=S(=O)(/N=C/N1CCOCC1)c1ccc(Cl)cc1	-	.	.
Cc1cccc(CNc2ncnc3ccc(-c4ccc5c(c4)OCCO5)cc23)c1	-	.	.
N#Cc1nc(-c2ccc(OCc3ccc(Cl)cc3)cc2)oc1N1CCC(C(N)=O)CC1	-82	-	-96	Fluor interf act=-
COc1ccc(CN2CCN(C(c3ccc(F)cc3)c3ccc(F)cc3)CC2)c(OC)c1OC	-	.	.
Cc1[nH]c(=O)[nH]c(=O)c1CSCC(=O)OCC(=O)c1ccc(Br)cc1	-139	-	-
COc1ccc2c(c1)Cc1sc(NC(C)=O)nc1-2	-	.	.
O=C(NC1=C(Nc2ccc(Cl)cc2)C(=O)c2ccccc2C1=O)c1ccccc1	-	.	.
CCOC(=O)c1c(CN(C)C)n(C)c2c(O)c(N=NC(N)=O)c3ccc(Br)cc3c12	-	.	.
SMILES	Apaf1 activ	Rh110 act interf	Apaf-1 act conf	others
CS(=O)(=O)Nc1ccc(C(=O)Nc2ccc3c(c2)OCO3)cc1	-58	-	-
C=CC(=O)Nc1ccc(Nc2nc(NC3CCC(N(C)C)CC3)nc3c2ncn3C(C)C)cc1 (stereo unspecified)	-	.	.
CN(C)CCCNC(=O)C[C@H]1C[C@H](C(=O)N2CCOCC2)[C@@]2(CCC3CCCC3)c3[nH]c4cc(-c5ccco5)ccc4c3CCN2C1=O	-	.	.
CC[C@@H](C)[C@H](CNC)NC[C@@H](Cc1cccc2ccccc12)NCCc1cccc(C(F)(F)F)c1	-	.	.
CCOc1ccc(S(=O)(=O)N2CCCCC2)cc1NC(=O)C1=COCCO1	-131	-	-
C#CCOCCOCCOCCNc1nc(N2CCN(C(=O)[C@H](CCCCN)n3cc(CN)nn3)CC2)nc(N2CCN(C(=O)[C@H](CCCCN)n3cc([C@@H](N)[C@H](C)CC)nn3)CC2)n1	-	.	.
C#CCOCCOCCOCCNc1nc(N2CCN(C(=O)CCCCCCCCCCNC(=O)[C@H]([C@@H](C)CC)n3cc(CCCCCN)nn3)CC2)nc(N2CCN(C(=O)CCCCCCCCCCNC(=O)[C@@H]([C@H](C)O)n3cc(C)nn3)CC2)n1	-	.	.
Cc1ccc(-c2csc(NC(=O)C3=NN(C4CCS(=O)(=O)C4)C(=O)CC3)n2)cc1 (stereo unspecified)	-58	-	-
O=C1c2[nH]nc(-c3ccccc3O)c2C(c2cccc(Cl)c2)N1Cc1ccco1 (stereo unspecified)	-	.	.
